Reference: the M2OR odorant receptor database
Substitutions are numbered along the chain they refer to.

Legend:
Settings in all cases: stereoisomer not certain
OR6K3 (Homo sapiens) = target: T1, OR6K3 (Homo sapiens) (UniProt Q8NGY3)
T1 sequence (whole entry): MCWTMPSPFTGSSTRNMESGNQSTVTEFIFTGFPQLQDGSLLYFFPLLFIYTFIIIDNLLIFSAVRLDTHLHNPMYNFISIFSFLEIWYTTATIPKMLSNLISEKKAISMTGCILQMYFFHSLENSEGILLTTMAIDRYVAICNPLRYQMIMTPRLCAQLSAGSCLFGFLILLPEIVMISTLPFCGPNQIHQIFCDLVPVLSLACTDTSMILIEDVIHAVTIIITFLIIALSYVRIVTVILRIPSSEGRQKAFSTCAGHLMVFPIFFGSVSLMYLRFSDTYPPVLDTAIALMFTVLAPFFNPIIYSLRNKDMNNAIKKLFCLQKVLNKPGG
Summary of the method: (§1)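 Assay methods differ from source to source, frequently being transient luciferase assays in mammalian cell lines. For each receptor–molecule pair, the label responsive (active) applies when the original authors judged the measured signal statistically different from baseline, and non-responsive (inactive) applies otherwise.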

OR6K6 (Homo sapiens) = target: T2, OR6K6 (Homo sapiens) (UniProt Q8NGW6)
T2 sequence (whole entry): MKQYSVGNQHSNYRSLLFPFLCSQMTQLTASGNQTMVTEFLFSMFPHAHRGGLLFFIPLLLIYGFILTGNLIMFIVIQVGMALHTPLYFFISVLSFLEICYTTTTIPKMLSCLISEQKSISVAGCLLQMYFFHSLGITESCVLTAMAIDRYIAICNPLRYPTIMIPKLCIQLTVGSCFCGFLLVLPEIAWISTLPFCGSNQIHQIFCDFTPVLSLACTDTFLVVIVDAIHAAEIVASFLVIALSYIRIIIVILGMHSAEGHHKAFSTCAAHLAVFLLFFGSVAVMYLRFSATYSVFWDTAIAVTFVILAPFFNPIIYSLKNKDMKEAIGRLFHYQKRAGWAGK
Summary of the method: as §1

OR6M1 (Homo sapiens) = target: T3, OR6M1 (Homo sapiens) (UniProt Q8NGM8)
T3 sequence (whole entry): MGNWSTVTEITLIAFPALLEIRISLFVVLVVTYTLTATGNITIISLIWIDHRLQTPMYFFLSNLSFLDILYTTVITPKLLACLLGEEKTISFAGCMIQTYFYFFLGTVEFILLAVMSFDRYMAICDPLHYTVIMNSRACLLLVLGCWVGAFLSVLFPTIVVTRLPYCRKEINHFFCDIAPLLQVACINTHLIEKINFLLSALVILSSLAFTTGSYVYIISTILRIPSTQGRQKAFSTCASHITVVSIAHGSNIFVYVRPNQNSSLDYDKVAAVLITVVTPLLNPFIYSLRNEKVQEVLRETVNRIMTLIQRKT
Summary of the method: as §1

OR6N1 (Homo sapiens) = target: T4, OR6N1 (Homo sapiens) (UniProt Q8NGY5)
T4 sequence (whole entry): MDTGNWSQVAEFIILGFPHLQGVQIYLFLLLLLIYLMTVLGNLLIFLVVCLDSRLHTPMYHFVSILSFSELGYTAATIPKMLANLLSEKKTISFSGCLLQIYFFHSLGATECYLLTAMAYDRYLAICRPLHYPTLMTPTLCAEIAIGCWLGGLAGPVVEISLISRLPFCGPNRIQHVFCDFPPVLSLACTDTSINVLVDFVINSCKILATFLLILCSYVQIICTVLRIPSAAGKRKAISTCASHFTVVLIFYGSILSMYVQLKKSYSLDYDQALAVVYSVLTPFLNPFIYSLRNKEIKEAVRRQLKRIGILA
Summary of the method: as §1

OR6N2 (Homo sapiens) = target: T5, OR6N2 (Homo sapiens) (UniProt Q8NGY6)
T5 sequence (whole entry): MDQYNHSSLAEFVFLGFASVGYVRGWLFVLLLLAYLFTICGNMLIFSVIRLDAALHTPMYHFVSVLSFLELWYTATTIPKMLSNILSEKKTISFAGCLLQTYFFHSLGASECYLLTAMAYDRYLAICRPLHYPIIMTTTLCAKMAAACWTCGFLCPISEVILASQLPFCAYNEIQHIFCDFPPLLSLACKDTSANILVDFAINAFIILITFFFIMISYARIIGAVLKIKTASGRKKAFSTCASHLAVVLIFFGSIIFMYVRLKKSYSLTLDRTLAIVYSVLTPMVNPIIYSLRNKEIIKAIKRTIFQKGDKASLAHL
Summary of the method: as §1

OR6P1 (Homo sapiens) = target: T6, OR6P1 (Homo sapiens) (UniProt Q8NGX9)
T6 sequence (whole entry): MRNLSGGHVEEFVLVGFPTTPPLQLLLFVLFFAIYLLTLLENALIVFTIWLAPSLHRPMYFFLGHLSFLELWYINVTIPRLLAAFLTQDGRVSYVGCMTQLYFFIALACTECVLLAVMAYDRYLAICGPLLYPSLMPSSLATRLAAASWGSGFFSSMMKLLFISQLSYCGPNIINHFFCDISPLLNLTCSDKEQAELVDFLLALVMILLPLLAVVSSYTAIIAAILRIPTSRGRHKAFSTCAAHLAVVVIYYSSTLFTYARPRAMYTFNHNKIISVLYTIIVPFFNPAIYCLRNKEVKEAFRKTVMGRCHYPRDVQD
Summary of the method: as §1

OR6Q1 (Homo sapiens) = target: T7, OR6Q1 (Homo sapiens) (UniProt Q8NGQ2)
T7 sequence (whole entry): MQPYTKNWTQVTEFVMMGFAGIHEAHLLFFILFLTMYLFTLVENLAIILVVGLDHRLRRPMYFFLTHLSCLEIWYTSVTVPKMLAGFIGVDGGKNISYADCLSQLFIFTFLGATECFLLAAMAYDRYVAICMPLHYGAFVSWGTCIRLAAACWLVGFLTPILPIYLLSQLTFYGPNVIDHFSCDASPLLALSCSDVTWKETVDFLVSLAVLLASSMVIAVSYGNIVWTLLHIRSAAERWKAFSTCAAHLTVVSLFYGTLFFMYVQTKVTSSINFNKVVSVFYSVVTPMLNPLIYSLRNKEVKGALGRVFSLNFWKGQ
Summary of the method: as §1

OR6S1 (Homo sapiens) = target: T8, OR6S1 (Homo sapiens) (UniProt Q8NH40)
T8 sequence (whole entry): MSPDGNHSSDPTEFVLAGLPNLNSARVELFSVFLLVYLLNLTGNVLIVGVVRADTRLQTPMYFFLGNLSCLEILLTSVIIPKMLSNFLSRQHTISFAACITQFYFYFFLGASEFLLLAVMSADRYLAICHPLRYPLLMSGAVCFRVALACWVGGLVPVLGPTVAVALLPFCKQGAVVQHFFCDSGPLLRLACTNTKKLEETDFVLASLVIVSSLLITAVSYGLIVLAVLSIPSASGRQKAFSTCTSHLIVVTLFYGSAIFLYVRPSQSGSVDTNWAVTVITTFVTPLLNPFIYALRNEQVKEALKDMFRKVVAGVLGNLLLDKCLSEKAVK
Summary of the method: as §1

OR6T1 (Homo sapiens) = target: T9, OR6T1 (Homo sapiens) (UniProt Q8NGN1)
T9 sequence (whole entry): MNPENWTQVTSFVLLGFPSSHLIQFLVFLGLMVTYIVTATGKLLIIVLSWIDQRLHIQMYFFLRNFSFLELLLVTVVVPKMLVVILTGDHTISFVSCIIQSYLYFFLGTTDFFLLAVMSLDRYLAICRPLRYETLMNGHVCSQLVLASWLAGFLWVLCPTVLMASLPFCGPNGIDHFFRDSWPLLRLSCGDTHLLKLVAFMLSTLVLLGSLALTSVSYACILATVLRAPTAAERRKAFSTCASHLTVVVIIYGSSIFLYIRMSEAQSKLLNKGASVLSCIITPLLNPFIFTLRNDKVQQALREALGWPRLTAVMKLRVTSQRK
Summary of the method: as §1

OR6V1 (Homo sapiens) = target: T10, OR6V1 (Homo sapiens) (UniProt Q8N148)
T10 sequence (whole entry): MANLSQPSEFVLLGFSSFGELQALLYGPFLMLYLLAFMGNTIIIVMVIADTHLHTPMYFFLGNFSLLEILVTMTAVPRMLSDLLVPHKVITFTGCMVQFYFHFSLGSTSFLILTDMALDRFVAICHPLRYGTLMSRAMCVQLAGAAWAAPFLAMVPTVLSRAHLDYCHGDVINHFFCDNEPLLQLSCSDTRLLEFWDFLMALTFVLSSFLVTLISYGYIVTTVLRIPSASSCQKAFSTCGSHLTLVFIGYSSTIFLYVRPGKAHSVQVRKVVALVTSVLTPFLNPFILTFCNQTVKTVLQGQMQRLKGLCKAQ
Summary of the method: as §1

OR6X1 (Homo sapiens) = target: T11, OR6X1 (Homo sapiens) (UniProt Q8NH79)
T11 sequence (whole entry): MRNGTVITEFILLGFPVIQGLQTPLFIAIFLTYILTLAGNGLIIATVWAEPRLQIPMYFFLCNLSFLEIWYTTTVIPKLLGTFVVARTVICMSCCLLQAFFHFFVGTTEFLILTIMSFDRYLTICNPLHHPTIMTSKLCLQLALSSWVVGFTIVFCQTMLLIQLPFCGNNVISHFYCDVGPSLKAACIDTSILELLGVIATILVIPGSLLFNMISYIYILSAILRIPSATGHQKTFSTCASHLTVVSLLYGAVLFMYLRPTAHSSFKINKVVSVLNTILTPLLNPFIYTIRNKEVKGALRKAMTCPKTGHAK
Summary of the method: as §1

OR6Y1 (Homo sapiens) = target: T12, OR6Y1 (Homo sapiens) (UniProt Q8NGX8)
T12 sequence (whole entry): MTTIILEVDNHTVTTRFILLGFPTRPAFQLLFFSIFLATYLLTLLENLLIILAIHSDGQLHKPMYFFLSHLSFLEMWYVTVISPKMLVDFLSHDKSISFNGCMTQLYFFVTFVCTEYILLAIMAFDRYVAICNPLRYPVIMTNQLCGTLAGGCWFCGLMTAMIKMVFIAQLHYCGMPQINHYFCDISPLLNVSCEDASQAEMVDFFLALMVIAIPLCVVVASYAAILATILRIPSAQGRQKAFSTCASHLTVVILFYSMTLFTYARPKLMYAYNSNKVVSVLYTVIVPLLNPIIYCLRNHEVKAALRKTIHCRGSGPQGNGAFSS
Summary of the method: as §1

OR7A10 (Homo sapiens) = target: T13, OR7A10 (Homo sapiens) (UniProt O76100)
T13 sequence (whole entry): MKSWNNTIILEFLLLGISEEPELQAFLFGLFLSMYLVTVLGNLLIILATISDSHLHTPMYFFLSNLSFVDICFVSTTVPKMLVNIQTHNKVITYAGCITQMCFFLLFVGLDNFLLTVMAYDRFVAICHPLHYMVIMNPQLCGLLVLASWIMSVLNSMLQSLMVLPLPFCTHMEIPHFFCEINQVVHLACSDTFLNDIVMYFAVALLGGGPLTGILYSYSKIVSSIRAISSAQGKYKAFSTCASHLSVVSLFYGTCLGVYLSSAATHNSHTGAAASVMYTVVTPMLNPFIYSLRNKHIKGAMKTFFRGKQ
Summary of the method: as §1

OR7A17 (Homo sapiens) = target: T14, OR7A17 (Homo sapiens) (UniProt O14581)
T14 sequence (whole entry): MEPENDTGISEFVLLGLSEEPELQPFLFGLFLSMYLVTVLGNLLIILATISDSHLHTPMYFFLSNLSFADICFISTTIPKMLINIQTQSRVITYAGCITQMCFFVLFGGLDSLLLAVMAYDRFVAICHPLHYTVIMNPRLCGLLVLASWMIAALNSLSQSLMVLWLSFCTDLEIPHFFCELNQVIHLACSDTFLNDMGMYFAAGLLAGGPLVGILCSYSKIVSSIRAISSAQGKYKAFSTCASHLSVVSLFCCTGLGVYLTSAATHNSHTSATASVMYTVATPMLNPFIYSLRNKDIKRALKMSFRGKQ
Summary of the method: as §1

OR7A5 (Homo sapiens) = target: T15, OR7A5 (Homo sapiens) (UniProt Q15622)
T15 sequence (whole entry): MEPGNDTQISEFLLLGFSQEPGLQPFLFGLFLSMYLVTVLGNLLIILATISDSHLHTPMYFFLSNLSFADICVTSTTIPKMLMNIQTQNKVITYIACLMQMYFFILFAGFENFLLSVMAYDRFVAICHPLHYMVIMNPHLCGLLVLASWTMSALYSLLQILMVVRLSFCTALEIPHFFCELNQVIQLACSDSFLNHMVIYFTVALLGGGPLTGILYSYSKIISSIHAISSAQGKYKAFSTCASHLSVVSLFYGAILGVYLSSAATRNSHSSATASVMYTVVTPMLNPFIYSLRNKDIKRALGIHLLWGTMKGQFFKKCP
Summary of the method: as §1

OR6K3 = test system: T16, OR6K3
T16 sequence (whole entry): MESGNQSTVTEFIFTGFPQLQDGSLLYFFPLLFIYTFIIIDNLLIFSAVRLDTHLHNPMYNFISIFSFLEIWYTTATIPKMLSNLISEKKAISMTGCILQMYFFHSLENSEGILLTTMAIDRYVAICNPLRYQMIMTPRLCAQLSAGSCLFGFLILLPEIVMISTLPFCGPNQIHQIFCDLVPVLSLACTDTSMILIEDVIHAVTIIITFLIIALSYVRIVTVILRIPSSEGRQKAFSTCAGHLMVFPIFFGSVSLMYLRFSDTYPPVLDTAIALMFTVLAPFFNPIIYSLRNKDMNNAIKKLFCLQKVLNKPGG
Summary of the method: as §1

OR6M1 R224C = test system: T17, OR6M1 R224C
T17 sequence (whole entry): T3 sequence (whole entry) with R224C
Summary of the method: as §1

OR6M1 T276K = test system: T18, OR6M1 T276K
T18 sequence (whole entry): T3 sequence (whole entry) with T276K
Summary of the method: as §1

OR6S1 T42I V156I = test system: T19, OR6S1 T42I V156I
T19 sequence (whole entry): T8 sequence (whole entry) with T42I, V156I
Summary of the method: as §1

OR6T1 N2D = test system: T20, OR6T1 N2D
T20 sequence (whole entry): T9 sequence (whole entry) with N2D
Summary of the method: as §1

Measured: odorant receptor agonist call

CC(=O)c1c(C)c([N+](=O)[O-])c(C(C)(C)C)c([N+](=O)[O-])c1C
not listed: OR6K3 | OR6M1 R224C | OR6M1 T276K | OR6S1 T42I V156I | OR6T1 N2D
inactive: all other assays above

CC1=C(O)C(=O)OC1C (centres undefined)
not listed: OR6K3 (Homo sapiens)
inactive: all other assays above
